ChEMBL document CHEMBL2440017, “Discovery of a potent, selective, and orally bioavailable histamine H3 receptor antagonist SAR110068 for the treatment of sleep-wake disorders” (Bioorg Med Chem Lett, 2013)
Values after ≈ are worked out from the molar mass of the structure shown. Active and inactive are the calls of the source. No cut-off for these calls is given here.

Columns and labels:
[1] = Solubility of the compound in gastrointestinal tract simulation medium; type: physicochemical
[2] = Solubility of the compound in water; type: physicochemical
Plasma [3] = assay: Metabolic stability in rat plasma; type: ADME, cell-free
Summary of the method: (§1)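 Compound stability measured in plasma of each species in vitro.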

[4] = Drug degradation in water after 48 hrs at room temperature; type: physicochemical; details: read-out: Drug degradation
Summary of the method: (§2)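 Compound kept 48 h at room temperature in water, aqueous solutions of pH 1.0–7.4, DMSO, or GI-tract simulation medium. Percent degradation measured.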

[5] = Inhibition of CYP450 in human hepatocytes at > 100 uM; type: ADME, cell-based, Hepatocyte
[6] = Inhibition of p-glycoprotein (unknown origin); details: human
[7] = Drug degradation in gastrointestinal tract simulation medium after 48 hrs at room temperature; type: physicochemical; details: read-out: Drug degradation; summary of the method: as §2
[8] = Drug degradation in aqueous solution at pH 1.0 to 7.4 after 48 hrs at room temperature; type: physicochemical; details: read-out: Drug degradation; summary of the method: as §2
Histamine H3 receptor [9] = target: T1, Histamine H3 receptor (Homo sapiens, UniProt Q9Y5N1); assay: Antagonist activity at human histamine H3 receptor expressed in CHO cells co-expressing CRE-Luc; type: functional, cell-based
Cytochrome P450 1A2 = target: T2, Cytochrome P450 1A2 (Homo sapiens, UniProt P05177); assay: Inhibition of CYP1A2 (unknown origin); type: ADME
T2 sequence (P05177 whole entry): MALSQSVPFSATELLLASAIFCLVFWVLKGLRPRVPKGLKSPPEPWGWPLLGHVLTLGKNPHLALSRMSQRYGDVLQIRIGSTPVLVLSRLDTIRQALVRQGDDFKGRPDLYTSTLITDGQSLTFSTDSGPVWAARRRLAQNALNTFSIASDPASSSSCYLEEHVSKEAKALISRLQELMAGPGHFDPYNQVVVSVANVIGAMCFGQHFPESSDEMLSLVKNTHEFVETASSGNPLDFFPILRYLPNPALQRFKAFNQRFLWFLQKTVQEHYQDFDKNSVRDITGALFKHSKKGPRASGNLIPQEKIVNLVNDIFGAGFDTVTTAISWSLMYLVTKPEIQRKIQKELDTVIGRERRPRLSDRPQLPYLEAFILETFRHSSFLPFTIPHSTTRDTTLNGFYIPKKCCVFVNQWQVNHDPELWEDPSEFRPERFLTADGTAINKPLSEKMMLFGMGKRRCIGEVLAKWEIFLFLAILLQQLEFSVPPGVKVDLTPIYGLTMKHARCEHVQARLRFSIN

[10] = Genotoxicity in micronucleus (unknown origin) at 5 to 950 ug/ml in presence of human liver microsomes; type: toxicity, Microsome
Summary of the method: (§3)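 Ames II and micronucleus tests, Ames over 3–1000 µg/mL and MNT over 5–950 µg/mL. Each run with and without metabolic activation by human liver microsome preparations.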

[11] = Metabolic stability in guinea pig microsomes; type: ADME, Cavia porcellus, Microsome
Summary of the method: (§4)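 Percentage biotransformation measured in vitro in liver microsomes of each species.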

Salmonella typhimurium [12] = assay: Genotoxicity in Salmonella typhimurium at 3 to 1000 ug/ml by Ames 2 test in presence of human liver microsomes; type: toxicity, organism-based; details: salmonella enterica subsp. enterica serovar typhimurium; summary of the method: as §3
Salmonella typhimurium [13] = assay: Genotoxicity in Salmonella typhimurium at 3 to 1000 ug/ml by Ames 2 test; type: toxicity, organism-based; details: salmonella enterica subsp. enterica serovar typhimurium; summary of the method: as §3
[14] = Plasma concentration in cynomolgus monkey at 10 mg/kg, iv after 15 mins; type: ADME, organism-based, Macaca fascicularis; design: dose 10 mg/kg, route intravenous
Summary of the method: (§5)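 Anaesthetized cynomolgus monkeys were dosed 10 mg/kg i.v. Plasma drug concentrations were measured at 5, 15 and 30 min post-dose, alongside arterial pressure, heart rate and ECG intervals.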

[15] = Metabolic stability in monkey microsomes; type: ADME, Macaca mulatta, Microsome; details: rhesus monkey; summary of the method: as §4
Cytochrome P450 2C9 = Cytochrome P450 2C9 (Homo sapiens, UniProt P11712); assay: Inhibition of CYP2C9 (unknown origin); type: ADME
[16] = Ratio of AUC (0 to infinity) in Sprague-Dawley rat brain to AUC (0 to infinity) in Sprague-Dawley rat at 2 mg/kg, iv; type: ADME, organism-based; design: dose 2 mg/kg, route intravenous; details: read-out: Ratio AUC
Summary of the method: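 Male Sprague–Dawley rats received 2 mg/kg i.v. (0.5 mg/mL in saline) or 10 mg/kg p.o. (1.0 mg/mL in 0.5% MC/0.2% Tween80). Plasma and brain AUC0-inf were measured, and the B/P ratio was calculated from i.v. AUC0-inf.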

[17] = Metabolic stability in guinea pig plasma; type: ADME, cell-free, Cavia porcellus; summary of the method: as §1
[18] = Plasma concentration in cynomolgus monkey at 10 mg/kg, iv after 5 mins; type: ADME, organism-based, Macaca fascicularis; design: dose 10 mg/kg, route intravenous; summary of the method: as §5
CYP3A4 = CYP3A4 (Homo sapiens, UniProt P08684); assay: Inhibition of CYP3A4 (unknown origin) at 5 uM; type: ADME
Mus musculus [19] = assay: Toxicity in mouse assessed as tremors at 100 mg/kg, po; type: organism-based; design: dose 100 mg/kg, route oral; details: in vivo
[20] = Distribution coefficient, log D of the compound at pH 7.4; type: physicochemical; details: octanol/water
Plasma [21] = assay: Clearance in OF1 mouse plasma at 2 mg/kg, iv; type: ADME, organism-based; design: dose 2 mg/kg, route intravenous; details: in vivo
Summary of the method: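 Male OF1 mice or male Sprague-Dawley rats, single 2 mg/kg i.v. dose. Mouse vehicle 50% 1-methyl-2-pyrrolidinone in saline at 1.0 mg/mL; rat vehicle saline at 0.5 mg/mL. Plasma and brain levels followed over time; AUC0-inf, t1/2 and clearance derived from exposure. Brain/plasma ratio uses i.v. AUC0-inf.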

[22] = target: Histamine H3 receptor (Cavia porcellus) (UniProt Q9JI35); assay: Antagonist activity at histamine H3 receptor in guinea pig ileum assessed as inhibition of RAMH-induced inhibition of electrical field-stimulated contraction; type: tissue-based
Summary of the method: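 Isolated guinea pig ileum contracted by electrical field stimulation. Contractions inhibited with the H3 agonist RAMH; test compound examined for competitive antagonism of this RAMH effect.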

[23] = Induction of CYP450 in human hepatocytes at 1 to 60 uM; type: ADME, cell-based, Hepatocyte
Summary of the method: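 Human hepatocytes (n = 4) exposed at 1–60 concentration and examined for induction of CYP isoforms.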

[24] = Volume of distribution in OF1 mouse plasma at 2 mg/kg, iv; type: ADME, organism-based; design: dose 2 mg/kg, route intravenous
Summary of the method: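 Male OF1 mice received 2 mg/kg i.v. (1.0 mg/mL in 50% 1-methyl-2-pyrrolidinone/saline) or 10 mg/kg p.o. (1.0 mg/mL in 5% DMSO/0.5% MC/0.2% Tween80). Plasma and brain AUC0-inf were measured, and the B/P ratio was calculated from i.v. AUC0-inf.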

[25] = Lipophilicity, log P of the compound; type: physicochemical; details: octanol/water
Summary of the method: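 clogP calculated with ACD/Labs methods.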

Histamine H3 receptor [26] = target: T1, Histamine H3 receptor; assay: Displacement of [3H]N-alpha-methylhistamine from human histamine H3 receptor expressed in CHO cells; type: cell-based
Mus musculus [27] = assay: Toxicity in mouse assessed as behavioral side effect at 10 to 30 mg/kg, po; type: organism-based; design: dose 10-30 mg/kg, route oral; details: in vivo
Summary of the method: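 Acute oral behavioral safety evaluation in mice. Oral doses were 0, 10 and 30 mg/kg. Behavioral, neurologic and autonomic signs were scored.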

[28] = Elimination half life in Sprague-Dawley rat brain at 10 mg/kg, po; type: ADME, organism-based; design: dose 10 mg/kg, route oral; details: read-out: beta t1/2 (converted)
Summary of the method: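 Oral gavage at 10 mg/kg to male OF1 mice (vehicle 5% DMSO/0.5% MC/0.2% Tween80, 1.0 mg/mL) or male Sprague-Dawley rats (vehicle 0.5% MC/0.2% Tween80, 1.0 mg/mL). Plasma and brain exposure and half-life determined.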

[29] = target: Sigma non-opioid intracellular receptor 1 (Homo sapiens) (UniProt Q99720); assay: Inhibition of sigma 1 receptor (unknown origin) at 10 uM
Summary of the method: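 CEREP selectivity panel: percent inhibition of control specific binding at 10 µM.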

T1 sequence (Q9Y5N1 whole entry): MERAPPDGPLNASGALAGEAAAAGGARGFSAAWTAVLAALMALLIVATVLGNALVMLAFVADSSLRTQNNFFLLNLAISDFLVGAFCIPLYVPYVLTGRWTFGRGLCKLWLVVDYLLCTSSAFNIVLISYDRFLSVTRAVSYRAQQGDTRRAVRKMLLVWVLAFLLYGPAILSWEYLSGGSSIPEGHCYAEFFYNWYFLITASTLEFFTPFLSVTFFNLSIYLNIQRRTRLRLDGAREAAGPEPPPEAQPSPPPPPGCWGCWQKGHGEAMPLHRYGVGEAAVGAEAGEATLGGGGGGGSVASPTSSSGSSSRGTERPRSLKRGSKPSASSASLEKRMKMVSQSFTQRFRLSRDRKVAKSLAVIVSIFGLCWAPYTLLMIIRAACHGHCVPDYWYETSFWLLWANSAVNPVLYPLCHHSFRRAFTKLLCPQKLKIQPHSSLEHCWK
CYP3A4, sequence (P08684 whole entry): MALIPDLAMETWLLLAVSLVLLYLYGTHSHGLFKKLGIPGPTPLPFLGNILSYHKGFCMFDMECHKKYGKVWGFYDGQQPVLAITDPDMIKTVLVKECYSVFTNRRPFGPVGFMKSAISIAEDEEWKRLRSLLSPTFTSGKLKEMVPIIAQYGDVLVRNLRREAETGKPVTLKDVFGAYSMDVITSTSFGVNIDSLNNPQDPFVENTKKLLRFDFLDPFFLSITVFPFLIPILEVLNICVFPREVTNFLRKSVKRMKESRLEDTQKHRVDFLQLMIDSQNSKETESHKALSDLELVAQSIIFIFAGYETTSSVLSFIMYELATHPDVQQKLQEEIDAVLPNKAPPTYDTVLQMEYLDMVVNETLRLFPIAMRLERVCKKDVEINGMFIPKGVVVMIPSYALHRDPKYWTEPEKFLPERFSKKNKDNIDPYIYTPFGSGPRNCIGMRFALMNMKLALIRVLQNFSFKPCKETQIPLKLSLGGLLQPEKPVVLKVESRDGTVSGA
Cytochrome P450 2C9, sequence (P11712 whole entry): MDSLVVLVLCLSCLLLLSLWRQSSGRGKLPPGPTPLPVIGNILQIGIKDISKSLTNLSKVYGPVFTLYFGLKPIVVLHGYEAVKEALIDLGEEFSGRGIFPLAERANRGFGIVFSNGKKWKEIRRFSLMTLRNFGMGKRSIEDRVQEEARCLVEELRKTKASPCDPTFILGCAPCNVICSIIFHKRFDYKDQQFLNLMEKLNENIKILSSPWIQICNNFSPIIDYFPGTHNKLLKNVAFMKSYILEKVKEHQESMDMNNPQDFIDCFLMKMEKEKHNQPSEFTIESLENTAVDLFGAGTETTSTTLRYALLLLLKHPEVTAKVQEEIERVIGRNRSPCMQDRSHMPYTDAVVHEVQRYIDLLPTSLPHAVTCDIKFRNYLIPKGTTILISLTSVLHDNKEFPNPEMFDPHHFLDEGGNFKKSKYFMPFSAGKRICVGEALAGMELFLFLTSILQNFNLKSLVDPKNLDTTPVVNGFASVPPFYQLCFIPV
Sigma non-opioid intracellular receptor 1 (Homo sapiens), sequence (Q99720 whole entry): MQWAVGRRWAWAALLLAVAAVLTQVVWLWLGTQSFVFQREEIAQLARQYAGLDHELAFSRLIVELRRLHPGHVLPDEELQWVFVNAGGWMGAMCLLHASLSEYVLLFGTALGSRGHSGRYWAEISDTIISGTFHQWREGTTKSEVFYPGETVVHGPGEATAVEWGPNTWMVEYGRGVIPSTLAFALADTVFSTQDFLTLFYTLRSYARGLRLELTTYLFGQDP
Histamine H3 receptor (Cavia porcellus), sequence (Q9JI35 whole entry): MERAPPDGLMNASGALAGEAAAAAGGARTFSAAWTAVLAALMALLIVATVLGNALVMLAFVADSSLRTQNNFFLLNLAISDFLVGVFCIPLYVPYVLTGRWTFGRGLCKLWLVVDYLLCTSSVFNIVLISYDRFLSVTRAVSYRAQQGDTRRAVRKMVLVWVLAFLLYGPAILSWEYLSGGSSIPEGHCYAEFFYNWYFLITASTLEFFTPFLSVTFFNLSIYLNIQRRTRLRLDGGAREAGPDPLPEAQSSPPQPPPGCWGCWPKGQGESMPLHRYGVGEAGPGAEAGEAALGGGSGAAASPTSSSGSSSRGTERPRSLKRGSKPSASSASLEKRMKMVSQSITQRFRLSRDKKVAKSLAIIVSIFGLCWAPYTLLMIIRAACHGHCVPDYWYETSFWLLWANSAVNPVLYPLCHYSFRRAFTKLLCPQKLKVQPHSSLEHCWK

SMILES: Cc1cc(N2CC[C@H](N3CCC[C@@H]3C)C2)ccc1NC(=O)C1CCOCC1
- solubility [1]: > 2500 µg/mL
- solubility [2]: 1100 µg/mL (≈ 2960 µM)
- Stability (Plasma [3]): Stable
- degraded at 48 h [4]: < 2%
- inhibition (INH) [5]: Not Active
- inhibition (INH) [6]: Not Active
- degraded at 48 h [7]: < 2%
- degraded at 48 h [8]: < 2%
- EC50 (Histamine H3 receptor [9]): 0.9 nM
- inhibition (INH) (Cytochrome P450 1A2): Active
- Activity [10]: Non-toxic
- Stability [11]: Stable
- Activity (Salmonella typhimurium [12]): Non-toxic
- Activity (Salmonella typhimurium [13]): Non-toxic
- concentration at 0.25 h [14]: 14 µM
- Stability [15]: Stable
- inhibition (INH) (Cytochrome P450 2C9): Active
- Kp [16]: 0.33
- Stability [17]: Stable
- concentration at 5 min [18]: 28 µM
- inhibition at 5 µM (CYP3A4): 61%
- Activity (Mus musculus [19]): Non-toxic
- logD [20]: 0.15
- clearance (Plasma [21]): 30 mL/min/kg
- inhibition [22]: Active
- Activity [23]: Not Active
- Vd [24]: 3.5 L/kg
- logP [25]: 1.31
- Ki (Histamine H3 receptor [26]): 1 nM
- Activity (Mus musculus [27]): Non-toxic
- half-life [28]: 3.8 h
- inhibition [29]: 53%
